Test [1] deals with human CB1 (hCB1) receptor (Homo sapiens, UniProt P21554). The test is classed as binding. The conditions noted are these: for Rank order (affinity): rank of pKi among EG-018 and 13 analogues.
The target in test [2] is T1, human CB1 (Homo sapiens, UniProt P21554). Kind of test: Inhibition of FSK-stimulated cAMP. Format: cell-based. The conditions noted are these: for Emax: HEK293, read-out: E MAX (±SEM), %; for Rank order efficacy: cAMP inhibition efficacy ranking.
Test [3] addresses T1, human CB1. Kind of test: Phospho-ERK AlphaLISA assay in 3HA-hCB1 HEK cells. The test is classed as cell-based. The conditions noted are these: 10 µM alone. The gist of the method:
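3HA-hCB1 HEK cells were plated at 2.5e4/well on poly-D-lysine-coated plates and serum-starved overnight after ~24 h in serum-free high-glucose DMEM with 1 mg/ml BSA. Drugs were made at 2x, prewarmed and dispensed in a 37°C waterbath, staggered so all stimulations ended together. The time course used 31.6 µM. Cells were lysed on ice and pERK read by AlphaLISA SureFire Ultra, in technical duplicate or quadruplicate.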
On the technique in general: Alpha assays give light when donor and acceptor beads are brought close together.

In test [4] the target is T1, human CB1. Kind of test: [35S]GTPγS binding in P2 membranes of HEK293 cells expressing hCB1. Format: biochemical. The conditions noted are these: for Rank order efficacy: [35S]-GTPγS efficacy ranking; for Emax: read-out: E MAX (±SEM), %. A general note: Binding of GTPγS marks nucleotide exchange on a G protein.

T1 sequence (P21554 whole entry): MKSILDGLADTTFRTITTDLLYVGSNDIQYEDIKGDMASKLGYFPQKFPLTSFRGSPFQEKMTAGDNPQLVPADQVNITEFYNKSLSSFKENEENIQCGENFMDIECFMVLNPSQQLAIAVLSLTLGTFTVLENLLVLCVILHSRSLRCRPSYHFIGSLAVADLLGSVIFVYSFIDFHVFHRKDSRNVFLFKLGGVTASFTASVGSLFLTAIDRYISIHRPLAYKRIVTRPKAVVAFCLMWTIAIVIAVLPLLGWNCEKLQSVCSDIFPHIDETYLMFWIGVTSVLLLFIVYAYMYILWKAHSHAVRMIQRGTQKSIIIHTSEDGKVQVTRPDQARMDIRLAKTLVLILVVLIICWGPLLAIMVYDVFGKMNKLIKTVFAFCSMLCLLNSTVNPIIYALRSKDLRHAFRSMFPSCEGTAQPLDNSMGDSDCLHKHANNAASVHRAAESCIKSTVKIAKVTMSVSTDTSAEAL
Chain of human CB1 (hCB1) receptor (P21554 whole entry): as above

For `O=C(c1ccc2c(c1)c1ccccc1n2CCN1CCOCC1)c1ccnc2ccccc12` [Compound 157, (9-(2-(Morpholin-4-yl)ethyl)-9H-carbazol-3-yl)(quinoline-4-yl)methanone], in test [1], the Ki is 589 nM and the “Rank order (affinity)” value worked out at 13. Also, at human CB1 [2], the EC50 is 91.2 nM, the Emax stood at 13.1% and the Rank order efficacy stood at 14. Also, the “right-shift in the potency of the CP55940 response (cAMP)” value on human CB1 [2] (10 µM antagonist, E MAX not reduced) is reported as “approximately 1 log unit”. The “agonist response in pERK by compound alone” value on human CB1 [3] is given as “not driving an agonist response in pERK”. On human CB1 [4], the EC50 was 257 nM, the Rank order efficacy amounted to 10 and the Emax was 88.2%.

With `O=C(NN1CCCCC1)c1nn(-c2ccc(Cl)cc2Cl)c2c1CCCc1cc(Cl)ccc1-2` [NESS‐0327, reference compound], the “inverse agonism in cAMP assay” value at human CB1 [2] (concentration-response, compared to SR141716A) is “approximately equivalent inverse agonism to SR141716A”.

On to `Cc1ccc(C(=O)c2ccc3c(c2)c2ccccc2n3CCN2CCOCC2)c2ccccc12` [Compound 141, (9-(2-(Morpholin-4-yl)ethyl)-9H-carbazol-3-yl)(4-methylnaphthalen-1-yl)methanone], for which, in test [1], the Ki was 148 nM and the “Rank order (affinity)” value is recorded as 8. For the same compound, at human CB1 [2], it took 83.2 nM to reach a half-maximal effect (EC50), the Emax turned out to be 38.7% and the Rank order efficacy was found to be 7. Moreover, at human CB1 [4], the EC50 is 355 nM, the Rank order efficacy is given as 8 and the Emax came out at 106%.

As to `O=C(c1ccc2c(c1)c1ccccc1n2CCCCCO)c1cccc2ccccc12` [Compound 045], in test [1], the Ki is 166 nM and the “Rank order (affinity)” value came out at 9. In addition, on human CB1 [2], the EC50 was 148 nM, the Emax turned out to be 34.9% and the Rank order efficacy is on record as 9. In addition, at human CB1 [4], the EC50 is 257 nM, the Rank order efficacy was 12 and the Emax came to 81.9%.

For `O=C(c1ccc2c(c1)c1ccccc1n2CCN1CCOCC1)c1cc2ccccc2[nH]1` [Compound 142, (9-(2-(Morpholin-4-yl)ethyl)-9H-carbazol-3-yl)(1H-indol-2-yl)methanone], the “Rank order (affinity)” value in test [1] is 14. Moreover, at human CB1 [2], the EC50 was 1200 nM, the Emax was determined as 31.5% and the Rank order efficacy amounted to 13. At human CB1 [4], the EC50 was 6170 nM, the Rank order efficacy turned out to be 6 and the Emax was found to be 123%.

On to `O=C(c1ccc2c(c1)c1ccccc1n2CCN1CCOCC1)c1cc2ccccc2o1` [Compound 146, 1-Benzofuran-2-yl(9-(2-(morpholin-4-yl)ethyl)-9H-carbazol-3-yl)methanone], for which, in test [1], the Ki is 295 nM and the “Rank order (affinity)” value is recorded as 11. For the same compound, on human CB1 [2], the EC50 was 355 nM, the Emax was 38.5% and the Rank order efficacy was 8.

In general, Ki refers to the equilibrium dissociation constant of an inhibitor or competing ligand from its target. Read a low Ki as tighter binding. The term EC50 denotes the concentration that produces a half-maximal response.

These data come from paper PMC8929370 (Pharmacology Research & Perspectives, 2022).
